The source of these data is ChEMBL document CHEMBL1132205, “Desazadesmethyldesferrithiocin analogues as orally effective iron chelators” (J Med Chem, 1999).

In data set [1] the test system is Rattus norvegicus. Nature of the data set: Efficiency of the chelator [(net iron excretion ) / (total iron binding capacity of chelator)] to induce iron clearance in rat at a subcutaneous dose of 150 uMol/kg. Format: functional. A digest of the protocol: (§1)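 Male Sprague–Dawley rats (~400 g) had bile-duct cannulation under ip pentobarbital. Chelator in 40% Cremophor RH-40/water was given at 150 µmol/kg, po or sc. Bile was collected at 3-h intervals for 24 h and urine every 24 h; iron was measured in both. Net iron = treated minus control excretion, divided by the theoretical 2:1 ligand–iron binding capacity, as a percent.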

Data set [2] has as its system Rattus norvegicus. Nature of the data set: Efficiency of the chelator [(net iron excretion ) / (total iron binding capacity of chelator)] to induce iron clearance in rat at a peroral dose of 150 umol/kg. Format: functional. The gist of the method: as §1
The test system of data set [3] is Rattus norvegicus. Nature of the data set: Efficiency of the chelator [(net iron excretion ) / (total iron binding capacity of chelator)] to induce iron clearance in rat at a peroral dose of 150 uMol/kg. The format is functional. A digest of the protocol:
as §1

A short description of data set [4]: log P value measured in TRIS buffer at a pH 7.4. The format is physicochemical. The gist of the method: (§2)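 Shake-flask octanol/50 mM TRIS buffer pH 7.4 at 24 °C, with 3–5 min mixing and 1–24 h settling. Phase concentrations were read by UV spectrometry. Values are distribution coefficients uncorrected for partial ionization of the acids.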
The test system of data set [5] is Monkey. Nature of the data set: Efficiency of the chelator [(net iron excretion ) / (total iron binding capacity of chelator)] to induce iron clearance in monkey at a peroral dose of 150 uMol/kg. Format: functional, Cercopithecidae. The gist of the method: (§3)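 Capuchin (Cebus apella) monkeys were iron-loaded with 2–3 iron dextran iv infusions to about 500 mg Fe/kg, then rested at least 60 days. Chelator was given po in 40% Cremophor RH-40/water. Feces and urine were collected every 24 h, from 4 days pre-dose to 5 days post-dose, and iron was measured by flame AAS. Efficiency = (2-day post-dose iron − mean 4-day baseline) / theoretical output for a 2:1 ligand–iron complex, as a percent.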

Data set [6] is described as follows: Octanol-water apparent distribution coefficient measured in TRIS buffer at a pH 7.4. Format: physicochemical. A digest of the protocol:
as §2

Data set [7] relates to Rattus norvegicus. Nature of the data set: Chronic toxicity in rats administered by gavage at a dose of 384 [uMol/kg/day] X 10 days, measured as number of deaths. Activity value is 0/5 (All histopathologies normal; well tolerated for 10-day test period). Conditions: in vivo, po, 240 h. Format: organism-based.
Data set [8] relates to Monkey. Nature of the data set: Efficiency of the chelator [(net iron excretion ) / (total iron binding capacity of chelator)] to induce iron clearance in monkey at a peroral dose of 75 umol/kg.
Data set [9] deals with Monkey. Nature of the data set: Efficiency of the chelator [(net iron excretion ) / (total iron binding capacity of chelator)] to induce iron clearance in monkey at a peroral dose of 300 uMol/kg. The format is functional, Cercopithecidae. A digest of the protocol: as §3
Data set [10] concerns Rattus norvegicus. Nature of the data set: Chronic toxicity in 5 rats administered by gavage at a dose of 384 [uMol/kg/day] X 10 days, measured as number of deaths. Activity value is 0/5 (All histopathologies normal; well tolerated for 10-day test period). Format: organism-based. Conditions: in vivo, po, 240 h.
Data set [11] has as its system Rattus norvegicus. Nature of the data set: Chronic toxicity in 5 rats administered by gavage at a dose of 384 [uMol/kg/day] X 10 days, measured as number of deaths. Activity value is 5/5. The format is organism-based. As to conditions: in vivo, po, 240 h.
Data set [12] relates to Rattus norvegicus. Nature of the data set: Chronic toxicity in 5 rats administered by gavage at a dose of 384 [uMol/kg/day] X 10 days, measured as number of deaths. Activity value is 5/5. Format: organism-based. Conditions: in vivo, po, 240 h.

SMILES strings stand for the structures. A value given as a limit tells only on which side of the number the result lay.

`O=C(O)C1CN=C(c2ccccc2O)N1` (centres undefined): the Efficiency with Rattus norvegicus [1] and with Rattus norvegicus [2] was less than 0.5% in each case.
On to `COc1cccc(C2=N[C@@H](C(=O)O)CS2)c1O`, for which the Efficiency is given as 0.5% in the data set on Rattus norvegicus [1] and 0.9% in the data set with Rattus norvegicus [2].
For `O=C(O)[C@H]1CSC(Cc2ccccc2O)=N1`, the Efficiency in the data set with Rattus norvegicus [1] and with Rattus norvegicus [2] was less than 0.5% throughout.
In turn, `O=C(O)C[C@H]1CSC(c2ccccc2O)=N1` had an Efficiency in the data set with Rattus norvegicus [2] of less than 0.5%.
Same read-out and setting: with `O=C(O)CC[C@H]1CSC(c2ccccc2O)=N1` the figure was less than 0.5%.
Take `O=C(O)c1ccc(C2=N[C@@H](C(=O)O)CS2)c(O)c1`: the Efficiency in the data set with Rattus norvegicus [1] and in the data set on Rattus norvegicus [2] was less than 0.5% in each case.
With `O=C(O)[C@H]1CSC(c2cccc(O)c2O)=N1`, the Efficiency in the data set with Rattus norvegicus [1] and in the data set on Rattus norvegicus [3] was less than 0.5% in each case.
As to `O=C(O)[C@H]1CSC(c2ccc(O)cc2O)=N1`, in [4], the logD is -1.2. Moreover, the Efficiency was 2.4% with Rattus norvegicus [3] and 4.2% with Monkey [5]. Further, in data set [6], the K app worked out at 0.063. Besides, the No. of deaths result in the data set on Rattus norvegicus [7] is listed as “well tolerated for 10-day test period”.
Regarding `O=C(O)[C@@H]1CSC(c2nc3ccccc3cc2O)=N1`, the Efficiency with Monkey [8] is reported as less than 0.5%; with Rattus norvegicus [2], 12.3%.
For `O=C(O)[C@H]1CSC(c2ncccc2O)=N1`, the Efficiency in the data set with Monkey [9] was 8%; with Monkey [5], 4.8%; with Rattus norvegicus [2] it was 2.4%. Also, the pH-dependent lipophilicity (logD) in data set [4] was -1.87. In addition, in the data set on Rattus norvegicus [10], the No. of deaths entry is listed as “well tolerated for 10-day test period”. For the same compound, the K app in data set [6] was determined as 0.013.
Take `O=C(O)[C@H]1CSC(c2nc3ccccc3cc2O)=N1`: the Efficiency is given as 3.5% with Monkey [5] and 5.9% in the data set on Rattus norvegicus [2].
For `O=C(O)[C@H]1CSC(c2ccccc2O)=N1`, the Efficiency in the data set on Monkey [9] is given as 12.4%; in the data set on Rattus norvegicus [2] it was 1.4%. The No. of deaths entry in the data set on Rattus norvegicus [11] is reported as “Number of deaths 5/5”. This compound had a pH-dependent lipophilicity (logD) in data set [4] of -0.93. For the same compound, the K app in data set [6] was 0.12.
Take `Cc1ccc(O)c(C2=NC(C(=O)O)CC2)c1.Cl` (centres undefined): the Efficiency in the data set with Rattus norvegicus [1] and with Rattus norvegicus [2] was less than 0.5% in each case.
In the case of `C[C@]1(C(=O)O)CSC(c2ncccc2O)=N1` [DESFERRITHIOCIN], the No. of deaths result in the data set on Rattus norvegicus [12] is on record as “Number of deaths 5/5”. The logD in data set [4] was -1.77. Moreover, the Efficiency was 16.1% in the data set on Monkey [5] and 5.5% in the data set on Rattus norvegicus [2]. For the same compound, the K app in [6] is listed as 0.017.

By logD is commonly meant the decadic logarithm of the distribution of all forms, ionised or not, between an organic phase and buffer at a given pH.
